This is an account of results in ChEMBL document CHEMBL4184168, “Anticancer activities of emetine prodrugs that are proteolytically activated by the prostate specific antigen (PSA) and evaluation of in vivo toxicity of emetine derivatives” (Bioorg Med Chem, 2017).

Molecules are shown by their SMILES. *1 amine or outer side, *2 acyl side, *3 side chain or, on linkers, in order; H or OH if unused. Where a SMILES comes first, the peptide text is derived from it. [ ]: non-standard residue; d: D form. The star is where a group is joined. Emetine(N2') = CC[C@H]1CN2CCc3cc(OC)c(OC)cc3[C@@H]2C[C@@H]1C[C@@H]1c2cc(OC)c(OC)cc2CCN1*; PABC = O=C(OCc1ccc(N[*:1])cc1)[*:2]

The test system of data set [1] is PC-3. The data set is described as follows: Antiproliferative activity against human PC3 cells after 3 days by MTT assay. In kind it is functional, cell-based. The gist of the method:
(§1)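 LNCaP seeded at 5 × 10^3 cells/well; PC3, CWR22Rv1 and MDA-MB-231 at 2.5 × 10^3. The first three were grown in RPMI and MDA-MB-231 in DMEM, each with 10% FBS. After 24 h attachment, cells got final 10, 50, 100, 1000 or 10,000 nM (0.1% DMSO) in eight replicates. Viable cells by MTT on day 0, 3 and 5, A570 corrected at 650 nm. Experiments run at least twice.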

Data set [2] deals with Mus musculus. Description: Toxicity in Balb/C mouse assessed as convulsion at >25 mg/kg, iv after 1 min. In kind it is organism-based. Particulars: in vivo. In short, it runs like this:
(§2)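 Male Balb/c mice, eight weeks old, about 25 g. Single IV bolus of 200 μL, doses ranging from 8 to 100 mg/kg, in 1% DMSO/saline or 10% cremophor/saline; vehicle-only controls. Each dose tested in triplicate. Mice watched for convulsions, death and behaviour after injection to set the maximum tolerated dose.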

For data set [3], the target named is T1, Prostate-specific antigen (Homo sapiens, UniProt P07288).
T1 sequence (P07288 whole entry): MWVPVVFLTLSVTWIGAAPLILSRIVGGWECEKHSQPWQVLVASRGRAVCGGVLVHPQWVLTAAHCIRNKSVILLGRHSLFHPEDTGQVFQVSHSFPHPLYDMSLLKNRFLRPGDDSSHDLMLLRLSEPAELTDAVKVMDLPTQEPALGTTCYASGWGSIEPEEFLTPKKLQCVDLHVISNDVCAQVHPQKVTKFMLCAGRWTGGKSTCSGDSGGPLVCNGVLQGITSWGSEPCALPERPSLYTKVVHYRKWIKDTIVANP
Description: Prodrug activation in human plasma assessed as human PSA mediated emetine formation at 200 uM after 48 hrs by HPLC-MS analysis.

The subject of data set [4] is LNCaP. The data set is described as follows: Antiproliferative activity against human LNCAP cells expressing PSA after 3 days by MTT assay. In kind it is functional, cell-based. The gist of the method: as §1
A general note: Tetrazolium assays rely on reduction of a dye to a coloured formazan, in cell work by metabolically active cells.

Data set [5] is described as follows: Toxicity in iv dosed Balb/C mouse. Conditions: in vivo. In kind it is organism-based. In short, it runs like this:
as §2

A short description of data set [6]: Prodrug activation assessed as emetine formation at […] in presence of 10% FBS after 5 days by HPLC-MS analysis. Conditions: cattle, 120 h. In short, it runs like this:
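No enzyme added. 10 mM DMSO stock diluted to 200 μM final (2% DMSO) in PBS, 10% FBS in PBS, or conditioned RPMI (supernatant of LNCaP culture grown to about 95% confluency). Shaken at 37 °C, quenched with cold acetonitrile, centrifuged, supernatant analysed by reversed-phase C18 HPLC (215/285 nm) and ESI-MS.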

Data set [7] has as its target T1, Prostate-specific antigen. The data set is described as follows: Prodrug activation assessed as human PSA mediated 4-((S)-2-((S)-2-Amino-3-hydroxypropanamido)-4-methylpentanamido)benzyl(R)-1-(((2R,3R,11bS)-3-ethyl-9,10-dimethoxy-1,3,4,6,7,11b-hexahydro-2H-pyrido[2,1-a]isoquinolin-2-yl)methyl)-6,7-dimethoxy-3,4-dihydroisoquinoline-2(1H)-carboxylate formation by HPLC-MS analysis. Particulars: TDE = time-dependent effect. The gist of the method: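 10 mM DMSO stock diluted to 200 μM final in PSA buffer (50 mM Tris·HCl, 100 mM NaCl, pH 7.4) with purified PSA at 20 μg/mL final and 2% DMSO. Shaken at 37 °C. Aliquots taken at time points, quenched with cold acetonitrile, held on ice, centrifuged, then analysed by reversed-phase C18 HPLC (215/285 nm) and mass spectrometry.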

Data set [8] deals with CWR22R. Description: Antiproliferative activity against human CWR22Rv1 cells expressing PSA after 3 days by MTT assay. In kind it is functional, cell-based. The gist of the method:
as §1

Data set [9] concerns the target T1, Prostate-specific antigen. Description: Prodrug activation in human plasma assessed as human PSA mediated 4-((S)-2-((S)-2-Amino-3-hydroxypropanamido)-4-methylpentanamido)benzyl(R)-1-(((2R,3R,11bS)-3-ethyl-9,10-dimethoxy-1,3,4,6,7,11b-hexahydro-2H-pyrido[2,1-a]isoquinolin-2-yl)methyl)-6,7-dimethoxy-3,4-dihydroisoquinoline-2(1H)-carboxylate formation at 200 uM after 48 hrs by HPLC-MS analysis.

The IC50 is the midpoint of a concentration-inhibition curve. Read a low IC50 as greater potency in that assay. Regarding `CC[C@H]1CN2CCc3cc(OC)c(OC)cc3[C@@H]2C[C@@H]1C[C@@H]1c2cc(OC)c(OC)cc2CCN1C(=O)OCc1ccc(NC(=O)[C@H](CC(C)C)NC(=O)[C@H](CO)NC(=O)[C@H](CCC(N)=O)NC(=O)[C@H](CC(C)C)NC(=O)[C@H](CCCCN)NC(=O)[C@H](CO)NC(=O)[C@H](CO)NC(=O)[C@H](Cc2cnc[nH]2)NC(C)=O)cc1` (Ac-HSSKLQSL[PABC]-{Emetine(N2')}), the Activity entry in data set [1] is “Dose-dependent effect”; in [2] it was “Toxic”; in data set [4], “Dose-dependent effect”; in [8], “Dose-dependent effect”. Further, the IC50 in data set [1] (PC-3, 72 h) stood at 0.538 µM; in [4] (72 h), 0.059 µM; in data set [8] (22Rv1, 72 h) it was 0.0758 µM. Besides, the Drug metabolism entry in [3] is listed as “Metabolite_Notdetected”; in data set [6], “Metabolite_Notdetected”; in data set [7], “Tde”; in data set [9], “Metabolite_Notdetected”. Moreover, the MTD in data set [5] came out at 25 mg/kg.
